# Hits are enriched below; roughly 12% of the tested compounds scored in any of these assays.
# Lmaj promast = Leishmania major promastigote growth inhibition, primary screen; Leishmania major promastigotes, resazurin fluorescence viability; AID 1063, 2008; inhibition, % at 10 µM; 200,000 compounds, 9% hits; in the data active = inhibition above about 50%;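 also: promastigotes grown with compound for 44 hours at 28 °C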
# RAM inhibit = inhibitors of the yeast RAM network, primary screen, dse1pr::URA3 reporter, 5-FOA selection; S. cerevisiae dse1pr::URA3 reporter, 5-FOA growth OD615, 2 d; analog-sensitive cbk1-as2 kinase mutant strain; inhibition, % at 50 µM; 190,000 compounds, 1.8% hits;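 active = inhibition above a set limit, 3 SD over mean compound inhibition, cut at about 8.4% in these data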;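 also: 0% = DMSO-only wells with no growth and 100% = 10 µM 1-NA-PP1 full growth; inhibition rescues growth on 5-FOA so higher OD means more RAM inhibition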
# WT yeast gro inh = growth inhibition of WT strain, primary screen, mitochondrial fusion inhibitor project, WT and mutant strains, chemical genetic. AID 1362, 2008. inhibition, % at 10 µM. 190,000 compounds, 2.1% hits. mitochondrial fusion phenotypic screen; in the data active = inhibition above about 58%; tested in S. cerevisiae
# ABCB1 block = ABCB1 efflux pump inhibitors, primary screen, cell-based, multiplex, flow cytometry, ABCG2 counter-screen; ATP-dependent translocase ABCB1 (Homo sapiens), P08183; CCRF-Adr cells, JC-1 efflux; inhibition, % at 6.6 µM; 190,000 compounds, 0.067% hits; AID 1326, 2008; in the data active = inhibition above about 40%;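 also: 0% = vehicle and 100% = reference inhibitor; higher value means more JC-1 retained so stronger ABCB1 efflux block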
# Target sequence (P08183 whole entry, looked up): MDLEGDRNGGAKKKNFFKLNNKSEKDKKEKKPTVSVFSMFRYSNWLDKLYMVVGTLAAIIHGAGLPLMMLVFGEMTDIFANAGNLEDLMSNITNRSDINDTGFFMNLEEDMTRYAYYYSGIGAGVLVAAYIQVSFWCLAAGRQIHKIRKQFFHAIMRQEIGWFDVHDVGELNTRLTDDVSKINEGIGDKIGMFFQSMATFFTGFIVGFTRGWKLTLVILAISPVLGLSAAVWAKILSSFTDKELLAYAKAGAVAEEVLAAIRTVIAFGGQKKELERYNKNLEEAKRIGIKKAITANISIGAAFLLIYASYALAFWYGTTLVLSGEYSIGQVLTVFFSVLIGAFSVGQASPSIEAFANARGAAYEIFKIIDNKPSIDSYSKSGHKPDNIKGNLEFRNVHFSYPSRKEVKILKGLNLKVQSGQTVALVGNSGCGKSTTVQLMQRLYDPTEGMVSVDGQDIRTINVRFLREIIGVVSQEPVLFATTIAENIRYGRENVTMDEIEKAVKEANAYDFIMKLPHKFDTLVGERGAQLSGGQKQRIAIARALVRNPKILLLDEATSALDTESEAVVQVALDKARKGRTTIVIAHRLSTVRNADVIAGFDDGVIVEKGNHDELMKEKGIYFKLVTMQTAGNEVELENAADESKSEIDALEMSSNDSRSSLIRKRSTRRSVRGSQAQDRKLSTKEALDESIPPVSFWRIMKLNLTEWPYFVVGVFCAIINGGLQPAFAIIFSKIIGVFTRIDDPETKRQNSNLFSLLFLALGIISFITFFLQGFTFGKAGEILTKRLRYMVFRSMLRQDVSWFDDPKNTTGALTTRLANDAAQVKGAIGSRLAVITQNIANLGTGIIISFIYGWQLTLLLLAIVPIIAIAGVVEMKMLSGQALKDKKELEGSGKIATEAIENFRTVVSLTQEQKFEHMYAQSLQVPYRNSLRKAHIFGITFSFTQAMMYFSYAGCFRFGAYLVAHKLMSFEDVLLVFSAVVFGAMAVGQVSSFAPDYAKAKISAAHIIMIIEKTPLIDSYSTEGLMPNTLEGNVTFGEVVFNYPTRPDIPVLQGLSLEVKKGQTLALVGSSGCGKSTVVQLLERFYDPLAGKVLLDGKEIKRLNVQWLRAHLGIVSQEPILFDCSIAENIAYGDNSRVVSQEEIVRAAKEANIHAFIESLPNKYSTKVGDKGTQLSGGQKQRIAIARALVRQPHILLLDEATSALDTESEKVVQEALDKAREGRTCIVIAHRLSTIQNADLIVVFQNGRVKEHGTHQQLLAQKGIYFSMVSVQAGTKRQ
# ABCG2 inh = ABCG2 efflux pump inhibitors, primary screen, multiplex with ABCB1, IgMXP3 cells, flow cytometry. AID 1325, 2008. 190,000 compounds, 0.1% hits. JC-1 efflux. inhibition, % at 6.6 µM;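 active = inhibition above 80%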;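 also: 0% = DMSO and 100% = nicardipine control wells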
#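 Assay system – ABCG2 IgMXP3 and barcoded ABCB1 CCRF-Adr cell mix · Input – 3 million cells/mL in well · Reagent – JC-1 fluorescent substrate · Compound – single test compound dose, 6.6 µM final · Timing – 10 min exposure at 25 °C with rotation, no wash · Detection – flow cytometry of retained JC-1 fluorescence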
# * = called active by the depositor.
SMILES,Lmaj promast,RAM inhibit,WT yeast gro inh,ABCB1 block,ABCG2 inh
COc1cc(/C=N/NC(=O)COc2cc(C)cc(C)c2)ccc1OS(=O)(=O)c1ccc(C)cc1,-2,4,11,1,4
NS(=O)(=O)c1cccc(NS(=O)(=O)c2ccc(/C=C/C(=O)OCC(=O)c3ccccc3)cc2)c1,-9,3,-19,-1,-3
O=C1c2cnc3nc(SCc4cccc(Cl)c4)nn3c2CC2c3ccccc3CCN12 (stereo not drawn),56*,1,-3,7,44
CN(C)S(=O)(=O)c1ccc(C(=O)Nc2nnc(SCc3cccc(F)c3)s2)cc1,52*,4,10,0,-5
O=C(NCCc1nnc2ccc(NCc3cccnc3)nn12)c1ccccc1F,-6,1,3,0,3
CCOc1ccc(Br)cc1CNc1ccc2c(c1)OCCO2,12,0,16,1,20
C(=C\c1nc(N2CCCC2)c2ccccc2n1)/c1ccccc1,71*,-1,80,4,29
O=C(NC(=S)Nc1nc2c(s1)CCCC2)c1ccc(C(=O)c2ccccc2)cc1,76*,4,6,0,-10
CCN(CC)CC#CCC(C)(c1ccccc1)c1ccccc1,94*,-1,49,0,1
Brc1ccc(Nc2nc(-c3cccnc3)cs2)cc1,26,1,38,0,13
CS(=O)(=O)Cc1cc(N2CCCC2)nc(-c2ccccc2)n1,61*,0,2,0,1
CCCCCCn1c(=O)c(F)cn(Cc2ccc(OC)c([N+](=O)[O-])c2)c1=O,91*,4,19,-1,4
Cc1csc(NC(=O)c2cc([N+](=O)[O-])cc([N+](=O)[O-])c2)n1,94*,4,14,0,1
COC(=O)c1ccccc1OCCOc1ccccc1C(=O)OC,-4,0,9,1,8
N#Cc1c(N2CCCC(O)C2)nc(N)c2c(N)nc3c(c12)CC(=O)N3C12CC3CC(CC(C3)C1)C2 (stereo not drawn),99*,4,6,-1,-1
COc1cc(/C=C(\NC(C)=O)C(=O)Nc2ccc(NC(C)=O)cc2)ccc1OC(C)=O,57*,1,0,1,11
COc1ccccc1NC(=O)c1cnc(Nc2ccccc2OC)c2ccccc12,95*,0,16,4,10
COc1cccc2c1C(=O)C=C(C)C2=O,99*,2,28,0,33
OCCNCc1cc(Br)ccc1OCc1ccc(F)cc1,50,1,-1,3,7
CC1(c2ccccn2)Nc2ccccc2-c2nc3ccccc3n21 (stereo not drawn),53*,0,0,1,4
CCOC(=O)c1cnc(-c2ccccc2)nc1Oc1cccc(Cl)c1,-3,8.9*,-12,0,49
N#CC(C#N)=Cc1cc2ccccc2nc1N1CCCCC1,82*,1,-27,-1,-4
Cc1cccc(C)c1OCC(=O)Nn1c(C)nc2ccccc2c1=O,-1,0,-3,0,2
C=CCN(CC=C)C(=S)Nc1ccc(OC)c(OC)c1,-5,0,-12,1,3
O=C(Cn1cc(C(F)(F)F)ccc1=O)Nc1cccc(S(=O)(=O)N2CCOCC2)c1,-6,3,-27,0,5
SMILES,Lmaj promast,RAM inhibit,WT yeast gro inh,ABCB1 block,ABCG2 inh
CCOC(=O)C1CCN(C(=O)N(CC)CC)CC1,-5,0,2,1,4
Cc1cc(C)n(-c2nc(Nc3ccccc3C(F)(F)F)nc(-n3nc(C)cc3C)n2)n1,100*,3,16,9,16
O=C(CSc1nnc(-c2ccc(O)cc2)n1Cc1ccco1)c1ccccc1,54*,7,2,0,19
CN(C)S(=O)(=O)c1cccc(-c2nnc(SCC(=O)NCCCCCC(=O)O)n2-c2ccc(F)cc2)c1,1,3,16,1,10
COc1ccc(N2C(=O)NC(NC(=O)c3cccnc3)(C(F)(F)F)C2=O)cc1 (stereo not drawn),-6,2,-2,1,8
CC1Cc2ccccc2N1CC(=O)NC(=O)NC(C)(C)C (stereo not drawn),2,1,6,1,9
CCOCCCNC(=S)Nc1cc(C)cc(C)c1,14,-1,10,3,5
CCn1cc(C(=O)OC)c(=O)c2cc(S(=O)(=O)N(C)C3CCCCC3)ccc21,1,1,-9,1,5
CC1(C)C(=O)OC(/C=C\c2cccc([N+](=O)[O-])c2)C(C)(C)C1=O (stereo not drawn),1,2,-5,0,1
CCOC(=O)c1ccc(Oc2c(C)oc3cc(OS(C)(=O)=O)ccc3c2=O)cc1,53*,3,-12,1,0
O=C(Nc1ccc2c(c1)CCC2)c1ccc(F)cc1,-1,1,-1,0,18
COc1ccccc1NC(CC(=O)c1ccccc1)C(=O)OCC(=O)c1ccc(F)cc1 (stereo not drawn),14,11*,17,1,2
CC1CCN(CCC(=O)N/N=C/c2ccc([N+](=O)[O-])cc2)CC1,81*,0,-1,0,0
Cc1ccc(OCCN2CCNCC2)c([N+](=O)[O-])c1,26,1,-14,1,3
COc1cc2c3c(c1)C1(C(=O)N3C(C)(C)C=C2C)C(C#N)=C(N)Oc2cc(C)oc(=O)c21 (stereo not drawn),-6,2,-4,1,3
COc1ccc(COc2cc(-c3cccc(OC)c3)nc3ccc(NC(C)=O)cc23)cc1,6,1,2,-1,0
CCOC(=O)C1(Cc2ccccc2)CCN(CC2CC=CCC2)CC1 (stereo not drawn),80*,1,-5,1,1
Cc1ccc(NC(=S)NC2CCN(Cc3ccccc3)CC2)cc1C,94*,2,11,2,8
COC(=O)c1nnn(-c2ccsc2C(=O)OC)c1C(=O)OC,-9,2,-8,1,4
COc1ccccc1CCc1nnc(CCC(=O)N(C)Cc2cccc3ncccc23)o1,-3,0,7,0,1
COc1ccc(O)c(C(=O)c2cc(C(=O)NCCc3ccccc3)c(=O)n(CCc3ccccc3)c2)c1,77*,6,30,3,11
Cc1cc(N2CCOCC2)ccc1/C=C1\NC(=O)N(Cc2ccccc2)C1=O,6,5,4,1,2
